Molecules are shown by their SMILES. Active and inactive are the calls of the source. No cut-off for these calls is given here.

Here are results for ten compounds from ChEMBL document CHEMBL4229489, “Synthesis and evaluation of camphor and cytisine-based cyanopyrrolidines as DPP-IV inhibitors for the treatment of type 2 diabetes mellitus” (Bioorg Med Chem, 2018).

One assay deals with Mus musculus. Briefly: Hypoglycemic activity in albino CD-1 mouse assessed as reduction in blood glucose level at 10 mg/kg, po pretreated for 0.5 hrs followed by glucose challenge and measured after 30 to 90 mins by OGTT. Type of assay: functional, organism-based. Summed up: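 Male CD-1 albino mice, 25–35 g, randomized by weight into groups of 5, fasted 12 h. Compounds mixed with a few drops of Tween 80 or DMSO, dissolved in distilled water, given orally at 10 mg/kg 0.5 h before an oral glucose load (2.5 g/kg). Controls got vehicle only. Blood glucose read by glucometer at 0, 30, 60, 90 min. Mean ± SD, n = 5.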

For the next assay, the target named is Dipeptidyl peptidase 4 (Homo sapiens, UniProt P27487). The experiment in a line: Inhibition of recombinant human DPP4 using H-Gly-Pro-AMC as substrate measured after 10 mins.
Chain of Dipeptidyl peptidase 4 (P27487 whole entry): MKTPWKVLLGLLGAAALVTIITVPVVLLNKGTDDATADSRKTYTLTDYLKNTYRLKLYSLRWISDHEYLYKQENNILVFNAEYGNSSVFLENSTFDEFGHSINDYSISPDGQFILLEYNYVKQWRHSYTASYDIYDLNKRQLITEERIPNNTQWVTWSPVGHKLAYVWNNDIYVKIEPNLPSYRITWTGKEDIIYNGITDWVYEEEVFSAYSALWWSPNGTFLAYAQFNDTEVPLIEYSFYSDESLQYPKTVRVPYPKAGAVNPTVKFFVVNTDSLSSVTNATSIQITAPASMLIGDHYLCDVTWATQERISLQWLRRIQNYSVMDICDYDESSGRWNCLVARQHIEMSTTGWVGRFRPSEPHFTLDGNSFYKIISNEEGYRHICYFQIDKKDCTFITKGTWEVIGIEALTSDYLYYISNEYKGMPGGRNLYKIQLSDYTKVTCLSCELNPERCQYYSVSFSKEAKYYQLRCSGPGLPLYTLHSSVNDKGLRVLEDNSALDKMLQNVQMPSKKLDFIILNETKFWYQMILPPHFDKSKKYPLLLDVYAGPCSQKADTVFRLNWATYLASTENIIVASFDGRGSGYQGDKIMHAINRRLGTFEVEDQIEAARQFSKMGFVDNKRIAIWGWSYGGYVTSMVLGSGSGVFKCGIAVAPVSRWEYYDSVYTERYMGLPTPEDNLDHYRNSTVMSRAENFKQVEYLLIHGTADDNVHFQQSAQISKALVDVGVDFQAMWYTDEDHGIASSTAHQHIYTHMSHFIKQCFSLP

Turning to `CC1(C)[C@@H]2CC[C@@]1(C)[C@H](NCC(=O)N1CCC[C@H]1C#N)C2`, in the assay with Mus musculus, the outcome was Active. Consider `N#C[C@@H]1CCCN1C(=O)CN1C[C@H]2C[C@H](C1)c1cccc(=O)n1C2`, for which the IC50 entry on Dipeptidyl peptidase 4 is “Not Active”. In addition, the result with Mus musculus was inactive. As for `CC1(C)[C@H]2CC[C@]1(C)[C@@H](NCC(=O)N1CCC[C@H]1C#N)C2`, the result in the assay with Mus musculus was Active. For the compound `N#C[C@@H]1CCCN1C(=O)CN1C[C@H]2C[C@H](C1)c1c(Br)cc(Br)c(=O)n1C2`, the IC50 entry at Dipeptidyl peptidase 4 was “Not Active”. In addition, in the assay with Mus musculus, the outcome was inactive. For `N#C[C@@H]1CCCN1C(=O)CN1C[C@H]2C[C@H](C1)c1c(Cl)ccc(=O)n1C2` the same measures were “Not Active” and “inactive”. Regarding `CC1(C)[C@H]2CC[C@]1(C)[C@@H](O)[C@H]2NCC(=O)N1CCC[C@H]1C#N` (stereo in doubt), the outcome in the assay with Mus musculus was Active. Take `CC12CCC([C@H](NCC(=O)N3CCC[C@H]3C#N)C1=O)C2(C)C` (single isomer, unassigned): in the assay on Mus musculus, the result was Active.

In the case of `N#C[C@@H]1CCCN1C(=O)CN1C[C@H]2C[C@H](C1)c1c(Cl)cc(Cl)c(=O)n1C2`, on Dipeptidyl peptidase 4, the IC50 result is “Not Active”. Further, the outcome in the assay on Mus musculus was inactive. The like results for `N#C[C@@H]1CCCN1C(=O)CN1C[C@H]2C[C@H](C1)c1ccc([N+](=O)[O-])c(=O)n1C2` were, in that order, “Not Active” and “inactive”. On to `N#C[C@@H]1CCCN1C(=O)CNC12CC3CC(CC(O)(C3)C1)C2`, for which the outcome in the assay with Mus musculus was Active.
